Experimental data published in ChEMBL document CHEMBL1122519, “Bispyridinamines: a new class of topical antimicrobial agents as inhibitors of dental plaque” (1984).
In brackets after ≈: the same amount, converted by molar mass.

How the values were obtained:
Actinomyces viscosus [1] = experiment: Compound is evaluated for minimal bactericidal concentration against plaque formation for Actinomyces viscosus; type: functional, organism-based
Procedure, shortened: (§1)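 Preformed in vitro plaques of S. mutans NCTC 10449 or A. viscosus M-100 were grown on ceramic hydroxylapatite under anaerobic conditions at 37 °C in sucrose-supplemented medium. Plaques were immersed for 30 min at 37 °C in compound at 0.3–20 mM, rinsed, and moved to broth containing bromocresol purple. Kill was judged by no acid production, no turbidity increase and no growth on plating at 48 h. Plaques were run in quadruplicate.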

Actinomyces naeslundii = experiment: Compound is evaluated for plaque-bactericidal index (PBI) against Actinomyces naeslundii 631; type: functional
Actinomyces viscosus [2] = experiment: Compound is evaluated for plaque-bactericidal index (PBI) against Actinomyces viscosus M-100; type: functional
Escherichia coli [3] = experiment: Antimicrobial minimum inhibitory concentration against Escherichia coli AB1932-1; type: functional
Procedure, shortened: (§2)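 Serial twofold tube dilution in tryptose phosphate broth. Each compound was prepared as a 1000 μg/mL aqueous stock and diluted in double-strength broth, then 2×10^5 cells were added. Tubes were incubated aerobically at 37 °C for 24 h. The MIC was taken as the lowest concentration with no visible growth.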

Escherichia coli [4] = experiment: Minimum inhibitory concentration against Escherichia coli (Vogel); type: functional; procedure, shortened: as §2
Escherichia coli [5] = experiment: Antimicrobial minimum inhibitory concentration against Escherichia coli 100/B22; type: functional; procedure, shortened: as §2
Klebsiella pneumoniae = experiment: Minimum inhibitory concentration against Klebsiella pneumonia 39645; type: functional; procedure, shortened: as §2
Pseudomonas aeruginosa = experiment: Compound is evaluated for the antimicrobial minimum inhibitory concentration against Pseudomonas aeruginosa MGH-1; type: functional
Streptococcus mutans [6] = experiment: (§3) Compound is evaluated for the effect of saliva upon the antiplaque activity at 50% of saliva and at 0.01 percentage of compound; + = Slight plaque accumulation; type: functional, organism-based
Procedure, shortened: (§4)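 Hydroxylapatite plate antiplaque assay against S. mutans run for 48 h, with two 1-min exposures to aqueous compound per 24 h. Growth medium contained 0, 5 or 50% pooled human saliva (paraffin-stimulated, centrifuged, filtered, membrane-sterilized). Plaque was stained with FD&C Red No. 3 and graded none, slight or moderate. Staining potential was scored on plates run without inoculum and graded none or slight.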

Streptococcus mutans [7] = experiment: Compound is evaluated for the effect of saliva upon the antiplaque activity at 50% of saliva and at 0.025 percentage of compound; + = Slight staining; type: functional, organism-based; procedure, shortened: as §4
Streptococcus mutans [8] = experiment: Compound is evaluated for the effect of saliva upon the antiplaque activity at 50% of saliva and at 0.05 percentage of compound; + = Slight staining; type: functional, organism-based; procedure, shortened: as §4
Streptococcus sanguinis = experiment: Compound is evaluated for plaque-bactericidal index (PBI) against Streptococcus sanguis 10558; type: functional
Streptococcus mutans [9] = experiment: (§5) Compound is evaluated for the effect of saliva upon the antiplaque activity at 0% of saliva and at 0.01 percentage of compound; - = No plaque accumulation; type: functional, organism-based; procedure, shortened: as §4
Streptococcus mutans [10] = experiment: Compound is evaluated for the effect of saliva upon the antiplaque activity at 0% of saliva and at 0.025 percentage of compound; - = No plaque accumulation; type: functional, organism-based; procedure, shortened: as §4
Streptococcus mutans [11] = experiment: Compound is evaluated for the effect of saliva upon the antiplaque activity at 0% of saliva and at 0.05 percentage of compound; - = No plaque accumulation; type: functional, organism-based; procedure, shortened: as §4
Streptococcus mutans [12] = experiment: Compound is evaluated for the effect of saliva upon the antiplaque activity at 50% of saliva and at 0.025 percentage of compound; - = No plaque accumulation; type: functional, organism-based; procedure, shortened: as §4
Streptococcus mutans [13] = experiment: Compound is evaluated for the effect of saliva upon the antiplaque activity at 50% of saliva and at 0.05 percentage of compound; - = No plaque accumulation; type: functional, organism-based; procedure, shortened: as §4
Streptococcus mutans [14] = experiment: Compound is evaluated for the effect of saliva upon the antiplaque activity at 0% of saliva and at 0.025 percentage of compound; + = Slight staining; type: functional, organism-based; procedure, shortened: as §4
Streptococcus mutans [15] = experiment: Compound is evaluated for the effect of saliva upon the antiplaque activity at 0% of saliva and at 0.05 percentage of compound; + = Slight staining; type: functional, organism-based; procedure, shortened: as §4
Streptococcus mutans [16] = experiment: (§6) Compound is evaluated for the effect of saliva upon the antiplaque activity at 50% of saliva and at 0.01 percentage of compound; - = No staining; type: functional, organism-based; procedure, shortened: as §4
Streptococcus mutans [17] = experiment: Compound is evaluated for plaque-bactericidal index (PBI) against Streptococcus mutans 10449; type: functional
Streptococcus mutans [18] = experiment: Compound is evaluated for minimum plaque inhibitory concentration using a standard test organism, Streptococcus mutans OMZ-61; type: functional
Procedure, shortened: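 S. mutans OMZ-61 in pH 7.0 beef extract–trypticase medium with 0.5% sucrose. Sterile ceramic hydroxylapatite plates got two 1-min soaks in 0.1–0.001% compound, each followed by 1-min air-drying, then a 5-min water rinse. Plates were put in inoculated medium at 37 °C anaerobically for 24 h. The cycle was repeated for a second 24 h. Plaque was stained with 1% FD&C Red No. 3. Value is the lowest concentration completely preventing plaque.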

Staphylococcus aureus = experiment: Compound is evaluated for the antimicrobial minimum inhibitory concentration against Staphylococcus aureus (Smith); type: functional; procedure, shortened: as §2
Streptococcus mutans [19] = experiment: Compound is evaluated for the effect of saliva upon the staining potential at 0% of saliva and at 0.01 percentage of compound; + = Slight staining; type: functional, organism-based; procedure, shortened: as §4
Streptococcus mutans [20] = experiment: Compound is evaluated for minimal bactericidal concentration against plaque formation for Streptococcus mutans; type: functional, organism-based; procedure, shortened: as §1
[21] = Compound is evaluated for stain index; type: functional
Procedure, shortened: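 Ratio of the minimum concentration staining a plaque-free ceramic hydroxylapatite plate to the minimum plaque-inhibiting concentration, both run under the same conditions. Plates got two 1-min soaks (0.1–0.001%), each followed by air-drying, then a water rinse. They were then held 24 h anaerobically at 37 °C in sucrose beef-extract medium, with or without S. mutans OMZ-61, repeated once. Staining was 1-min 1% FD&C Red No. 3, scored visually.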

Proteus mirabilis = experiment: Compound is evaluated for the antimicrobial minimum inhibitory concentration against Proteus mirabilis MGH-1; type: functional; procedure, shortened: as §2
Streptococcus mutans [22] = experiment: as §5; type: functional, organism-based; remark: listed apart in the source
Procedure, shortened: (§7)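 Hydroxylapatite plates were treated twice daily with 1-min exposures to aqueous compound (0.001–0.1%), air-dried and rinsed. They were then incubated anaerobically at 37 °C with S. mutans in sucrose medium for 48 h. The medium held 0, 5 or 50% pooled, centrifuged, filter-sterilised human saliva. Plaque and plate staining were scored visually after FD&C Red No. 3 dye. Staining was scored on plates run without organism.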

Streptococcus mutans [23] = experiment: Compound is evaluated for the effect of saliva upon the antiplaque activity at 0% of saliva and at 0.1 percentage of compound; - = No plaque accumulation; type: functional, organism-based; procedure, shortened: as §7
Streptococcus mutans [24] = experiment: Compound is evaluated for the effect of saliva upon the antiplaque activity at 5% of saliva and at 0.005 percentage of compound; + = Slight plaque accumulation; type: functional, organism-based; procedure, shortened: as §7
Streptococcus mutans [25] = experiment: Compound is evaluated for the effect of saliva upon the antiplaque activity at 5% of saliva and at 0.01 percentage of compound; + = Slight plaque accumulation; type: functional, organism-based; procedure, shortened: as §7
Streptococcus mutans [26] = experiment: as §3; type: functional, organism-based; procedure, shortened: as §7; remark: listed apart in the source
Streptococcus mutans [27] = experiment: Compound is evaluated for the effect of saliva upon the antiplaque activity at 0% of saliva and at 0.005 percentage of compound; + = Slight staining; type: functional, organism-based; procedure, shortened: as §7
Streptococcus mutans [28] = experiment: Compound is evaluated for the effect of saliva upon the antiplaque activity at 0% of saliva and at 0.01 percentage of compound; + = Slight staining; type: functional, organism-based; procedure, shortened: as §7
Streptococcus mutans [29] = experiment: Compound is evaluated for the effect of saliva upon the antiplaque activity at 0% of saliva and at 0.1 percentage of compound; - = No staining; type: functional, organism-based; procedure, shortened: as §7
Streptococcus mutans [30] = experiment: Compound is evaluated for the effect of saliva upon the antiplaque activity at 5% of saliva and at 0.01 percentage of compound; - = No staining; type: functional, organism-based; procedure, shortened: as §7
Streptococcus mutans [31] = experiment: Compound is evaluated for the effect of saliva upon the antiplaque activity at 50% of saliva and at 0.005 percentage of compound; - = No staining; type: functional, organism-based; procedure, shortened: as §7
Streptococcus mutans [32] = experiment: as §6; type: functional, organism-based; procedure, shortened: as §7; remark: listed apart in the source
Streptococcus mutans [33] = experiment: Compound is evaluated for the effect of saliva upon the antiplaque activity at 50% of saliva and at 0.1 percentage of compound; - = No staining; type: functional, organism-based; procedure, shortened: as §7
Streptococcus mutans [34] = experiment: Compound is evaluated for the effect of saliva upon the antiplaque activity at 0% of saliva and at 0.001 percentage of compound; - = No plaque accumulation; type: functional, organism-based; procedure, shortened: as §7
Streptococcus mutans [35] = experiment: Compound is evaluated for the effect of saliva upon the antiplaque activity at 0% of saliva and at 0.005 percentage of compound; - = No plaque accumulation; type: functional, organism-based; procedure, shortened: as §7
Streptococcus mutans [36] = experiment: Compound is evaluated for the effect of saliva upon the antiplaque activity at 50% of saliva and at 0.1 percentage of compound; + = Slight plaque accumulation; type: functional, organism-based; procedure, shortened: as §7
Streptococcus mutans [37] = experiment: Compound is evaluated for the inhibition of plaque-forming enzyme of Streptococcus mutans OMZ-61; type: functional
Procedure, shortened: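 S. mutans OMZ-61 was grown anaerobically at 37 °C for 24 h in glucose medium. The cell-free filtrate, adjusted to pH 5.5, served as the dextran/levan sucrase source. Reactions contained 3 μmol 14C-sucrose in citrate phosphate buffer pH 5.5 with 4% EtOH and ran 2 h at 37 °C. MeOH-insoluble polysaccharide was counted by scintillation. Compounds were tested at 50, 160 and 500 μg base/mL, with lower levels if needed, and I50 was read graphically.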

Streptococcus mutans [38] = experiment: Compound is evaluated for the effect of saliva upon the staining potential at 0% of saliva and at 0.001 percentage of compound; - = No staining; type: functional, organism-based; procedure, shortened: as §7

N=C(NCCCCCCNC(=N)NC(=N)Nc1ccc(Cl)cc1)NC(=N)Nc1ccc(Cl)cc1 [CHLORHEXIDINE]
Concentration (Actinomyces viscosus [1]): 1.6 mM | PBI (Actinomyces naeslundii): 19.2 | PBI (Actinomyces viscosus [2]): 19.2 | MIC (Escherichia coli [3]): 0.5 µg/mL (≈ 0.989 µM) | MIC (Escherichia coli [4]): 0.5 µg/mL (≈ 0.989 µM) | MIC (Escherichia coli [5]): 1 µg/mL (≈ 1.98 µM) | MIC (Klebsiella pneumoniae): 3.9 µg/mL (≈ 7.72 µM) | MIC (Pseudomonas aeruginosa): 15.6 µg/mL (≈ 30.9 µM) | Plaque accum (Streptococcus mutans [6]): No plaque accumulation | Staining potential (Streptococcus mutans [7]): No staining | Staining potential (Streptococcus mutans [8]): No staining | PBI (Streptococcus sanguinis): 32 | Plaque accum (Streptococcus mutans [9]): No plaque accumulation | Plaque accum (Streptococcus mutans [10]): No plaque accumulation | Plaque accum (Streptococcus mutans [11]): No plaque accumulation | Plaque accum (Streptococcus mutans [12]): No plaque accumulation | Plaque accum (Streptococcus mutans [13]): No plaque accumulation | Staining potential (Streptococcus mutans [14]): No staining | Staining potential (Streptococcus mutans [15]): No staining | Staining potential (Streptococcus mutans [16]): No staining | PBI (Streptococcus mutans [17]): 25.6 | Min plague Inhibitory (Streptococcus mutans [18]): 0.005% | MIC (Staphylococcus aureus): 0.2 µg/mL (≈ 0.396 µM) | Staining potential (Streptococcus mutans [19]): No staining | Concentration (Streptococcus mutans [20]): 3.2 mM | Stain index [21]: 1 | MIC (Proteus mirabilis): 15.6 µg/mL (≈ 30.9 µM)

CCCCCCCCCCCCCCCC[n+]1ccccc1.[Cl-]
Plaque accum (Streptococcus mutans [22]): No plaque accumulation | Plaque accum (Streptococcus mutans [23]): No plaque accumulation | Plaque accum (Streptococcus mutans [24]): No plaque accumulation | Plaque accum (Streptococcus mutans [25]): No plaque accumulation | Plaque accum (Streptococcus mutans [26]): No plaque accumulation | Staining potential (Streptococcus mutans [27]): No staining | Staining potential (Streptococcus mutans [28]): No staining | Staining potential (Streptococcus mutans [29]): No staining | Staining potential (Streptococcus mutans [30]): No staining | Staining potential (Streptococcus mutans [31]): No staining | Staining potential (Streptococcus mutans [32]): No staining | Staining potential (Streptococcus mutans [33]): No staining | Plaque accum (Streptococcus mutans [34]): No plaque accumulation | Plaque accum (Streptococcus mutans [35]): No plaque accumulation | Plaque accum (Streptococcus mutans [36]): No plaque accumulation | I50 (Streptococcus mutans [37]): 95 (ug of base) ml-1 | Staining potential (Streptococcus mutans [38]): No staining
